20 molecules from ChEMBL document CHEMBL1141897, “Pyrrolidinedione derivatives as antibacterial agents with a novel mode of action” (Bioorg Med Chem Lett, 2005) can be followed below.

What all share (assay type): functional
The subject of test [1] is Escherichia coli. In words: Inhibitory concentration of the compound against Escherichia coli was determined.
In test [2] the test system is Escherichia coli. In words: Minimum inhibitory concentration of the compound againstEscherichia coli HN818 strain was determined. An outline of the steps:
(§1)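 Whole-cell MIC panel of the Gram-positive S. aureus 133 and S. pneumoniae G9A, plus two E. coli strains: Neumann (wild type) and HN818 (efflux pump deletion strain).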

Test [3] deals with Escherichia coli. The test can be described thus: Minimum inhibitory concentration of the compound againstEscherichia coli Neumann strainwas determined. An outline of the steps: as §1
In test [4] the test system is Staphylococcus aureus. In words: Minimum inhibitory concentration of the compound against Staphylococcus aureus 133 strain was determined. Put shortly:
as §1

Test [5] concerns Staphylococcus aureus. The test can be described thus: Inhibitory concentration of the compound against Staphylococcus aureus was determined.
The test system of another test is Streptococcus pneumoniae. In words: Minimum inhibitory concentration against Streptococcus pneumoniae G9A strain was determined.

The structures appear in SMILES notation. Converted amounts (≈) assume the structure as drawn.

As usually defined, the IC50 is the midpoint of a concentration-inhibition curve. Low readings indicate inhibition by little substance, high ones a need for much substance. What is called MIC is the smallest concentration in the dilution series that meets the test's criterion for growth inhibition. In the case of `C/C=C/C=C/C(=O)N[C@@H](CC(=O)N[C@H](C(=O)[C@@H]1C(=O)N(NC)C(=O)[C@H]1C)C(C)C)c1ccccc1`, the IC50 in the test with Escherichia coli [1] turned out to be 14 nM; in the test with Staphylococcus aureus [5], 105 nM. For the same molecule, the MIC against Escherichia coli [2] was 8 µg/mL (≈ 16.6 µM); against Escherichia coli [3], above 64 µg/mL; against Staphylococcus aureus [4], 4 µg/mL (≈ 8.29 µM); in the test on Streptococcus pneumoniae, 16 µg/mL (≈ 33.2 µM).

For `C/C=C/C=C/C(=O)N[C@@H](CC(=O)N[C@H](C(=O)[C@@H]1C(=O)N(C)C(=O)[C@H]1C)C(C)C)c1ccccc1`, the IC50 in the test with Escherichia coli [1] worked out at 25 nM; with Staphylococcus aureus [5], 211 nM. Besides, the MIC against Escherichia coli [2] was 16 µg/mL (≈ 34.2 µM); against Escherichia coli [3] it was above 64 µg/mL; against Staphylococcus aureus [4], 16 µg/mL (≈ 34.2 µM); in the test on Streptococcus pneumoniae it was above 64 µg/mL.

On to `CC(C)[C@H](NC(=O)C[C@H](NC(=O)/C=C/c1ccccc1)c1ccccc1)C(=O)[C@@H]1C(=O)NC(=O)[C@H]1C`, for which the IC50 with Escherichia coli [1] stood at 9 nM; in the test on Staphylococcus aureus [5], 75 nM. In addition, the MIC against Escherichia coli [2] amounted to 2 µg/mL (≈ 4.09 µM); in the test on Escherichia coli [3] it was 32 µg/mL (≈ 65.4 µM); in the test with Staphylococcus aureus [4], 8 µg/mL (≈ 16.3 µM); with Streptococcus pneumoniae, 32 µg/mL (≈ 65.4 µM).

With `C/C=C/C=C/C(=O)N[C@@H](CC(=O)N[C@H](C(=O)C1C(=O)NC(=O)CC1C)C(C)C)c1ccccc1` (stereo not given in full), the IC50 was above 300 nM in the test on Escherichia coli [1] and above 1000 nM with Staphylococcus aureus [5]. Also, the MIC against Escherichia coli [2], in the test with Escherichia coli [3], against Staphylococcus aureus [4] and against Streptococcus pneumoniae was above 64 µg/mL in each case.

Turning to `C/C=C/C=C/C(=O)N[C@@H](CC(=O)N[C@H](C(=O)[C@@H]1C(=O)N(N(C)C)C(=O)[C@H]1C)C(C)C)c1ccccc1`, the IC50 in the test with Escherichia coli [1] came to 33 nM; in the test with Staphylococcus aureus [5] it was 238 nM. For the same molecule, the MIC with Escherichia coli [2] is 4 µg/mL (≈ 8.05 µM); against Escherichia coli [3], above 64 µg/mL; in the test on Staphylococcus aureus [4], 4 µg/mL (≈ 8.05 µM); against Streptococcus pneumoniae, 16 µg/mL (≈ 32.2 µM).

`C/C=C/C=C/C(=O)N[C@@H](CC(=O)N[C@H](C(=O)[C@@H]1C(=O)N(C)C(=O)[C@H]1CC)C(C)C)c1ccccc1`: the IC50 with Escherichia coli [1] was above 200 nM; in the test on Staphylococcus aureus [5], above 1000 nM. Moreover, the MIC with Escherichia coli [2], in the test on Escherichia coli [3], in the test with Staphylococcus aureus [4] and in the test with Streptococcus pneumoniae was above 64 µg/mL in each case.

Turning to `CC(C)[C@H](NC(=O)C[C@H](NC(=O)/C=C/c1ccc(Cl)c(Cl)c1)c1ccccc1)C(=O)[C@@H]1C(=O)NC(=O)[C@H]1C`, the IC50 with Escherichia coli [1] stood at 7 nM; with Staphylococcus aureus [5], 288 nM. The MIC in the test with Escherichia coli [2] amounted to 1 µg/mL (≈ 1.79 µM); against Escherichia coli [3], 8 µg/mL (≈ 14.3 µM); in the test on Staphylococcus aureus [4], 2 µg/mL (≈ 3.58 µM); in the test on Streptococcus pneumoniae it was 32 µg/mL (≈ 57.3 µM).

Regarding `COc1cccc(/C=C/C(=O)N[C@@H](CC(=O)N[C@H](C(=O)[C@@H]2C(=O)NC(=O)[C@H]2C)C(C)C)c2ccccc2)c1`, the figures for the half-maximal inhibitory concentration (IC50) in the test with Escherichia coli [1] and in the test on Staphylococcus aureus [5] were 4 nM and 43 nM, respectively. In addition, the MIC in the test with Escherichia coli [2] stood at 2 µg/mL (≈ 3.85 µM); against Escherichia coli [3] it was 32 µg/mL (≈ 61.6 µM); against Staphylococcus aureus [4] it was 4 µg/mL (≈ 7.7 µM); against Streptococcus pneumoniae it was 16 µg/mL (≈ 30.8 µM).

With `C/C=C/C=C/C(=O)N[C@@H](CC(=O)N[C@H](C(=O)[C@@H]1C(=O)N(CCOC)C(=O)[C@H]1C)C(C)C)c1ccccc1`, the figures for the IC50 with Escherichia coli [1] and in the test on Staphylococcus aureus [5] were 150 nM and 1300 nM, respectively. Moreover, the MIC in the test on Escherichia coli [2] was above 64 µg/mL; with Escherichia coli [3] it was above 64 µg/mL; in the test with Staphylococcus aureus [4] it was 64 µg/mL (≈ 125 µM); with Streptococcus pneumoniae, 64 µg/mL (≈ 125 µM).

On to `CC(C)[C@H](NC(=O)C[C@H](NC(=O)/C=C/c1c[nH]cn1)c1ccccc1)C(=O)[C@@H]1C(=O)NC(=O)[C@H]1C`, for which the IC50 amounted to 6 nM in the test on Escherichia coli [1] and 151 nM in the test on Staphylococcus aureus [5]. In addition, the MIC in the test on Escherichia coli [2] was 64 µg/mL (≈ 133 µM); in the test on Escherichia coli [3], above 64 µg/mL; against Staphylococcus aureus [4], above 64 µg/mL; in the test with Streptococcus pneumoniae it was above 64 µg/mL.

In the case of `C/C=C/C=C/C(=O)N[C@@H](CC(=O)N[C@H](C(=O)[C@@H]1C(=O)N(OCC)C(=O)[C@H]1C)C(C)C)c1ccccc1`, the IC50 is 100 nM in the test on Escherichia coli [1] and 123 nM in the test on Staphylococcus aureus [5]. Besides, the MIC in the test with Escherichia coli [2] is 64 µg/mL (≈ 129 µM); against Escherichia coli [3], above 64 µg/mL; with Staphylococcus aureus [4] it was 8 µg/mL (≈ 16.1 µM); with Streptococcus pneumoniae, 32 µg/mL (≈ 64.3 µM).

With `CC(C)[C@H](NC(=O)C[C@H](NC(=O)/C=C/c1ccc(-c2ccccc2)cc1)c1ccccc1)C(=O)[C@@H]1C(=O)NC(=O)[C@H]1C`, the IC50 worked out at 37 nM with Escherichia coli [1] and 540 nM in the test with Staphylococcus aureus [5]. The MIC was above 64 µg/mL in the test with Escherichia coli [2], above 64 µg/mL against Escherichia coli [3], 2 µg/mL (≈ 3.54 µM) in the test on Staphylococcus aureus [4] and 16 µg/mL (≈ 28.3 µM) with Streptococcus pneumoniae.

For `C/C=C/C=C/C(=O)N[C@@H](CC(=O)N[C@H](C(=O)[C@@H]1C(=O)N(C2CC2)C(=O)[C@H]1C)C(C)C)c1ccccc1`, the IC50 in the test with Escherichia coli [1] was determined as 60 nM; in the test on Staphylococcus aureus [5] it was 2560 nM. The MIC with Escherichia coli [2], with Escherichia coli [3], against Staphylococcus aureus [4] and in the test on Streptococcus pneumoniae was above 64 µg/mL each time.

On to `C/C=C/C=C/C(=O)N[C@@H](CC(=O)N[C@H](C(=O)[C@@H]1C(=O)NC(=O)[C@H]1C)C(C)C)c1ccccc1`, for which the values for the IC50 in the test with Escherichia coli [1] and with Staphylococcus aureus [5] were 6 nM and 96 nM, respectively. In addition, the MIC with Escherichia coli [2] was found to be 4 µg/mL (≈ 8.82 µM); in the test on Escherichia coli [3], 32 µg/mL (≈ 70.6 µM); in the test with Staphylococcus aureus [4], 8 µg/mL (≈ 17.6 µM); against Streptococcus pneumoniae, 32 µg/mL (≈ 70.6 µM).

For `C/C=C/C=C/C(=O)N[C@@H](CC(=O)N[C@H](C(=O)C1CC(C)C(=O)NC1=O)C(C)C)c1ccccc1` (stereo not given in full), the figures for the IC50 in the test on Escherichia coli [1] and in the test with Staphylococcus aureus [5] were 295 nM and above 1000 nM, respectively. Further, the MIC against Escherichia coli [2], with Escherichia coli [3], in the test with Staphylococcus aureus [4] and with Streptococcus pneumoniae was above 64 µg/mL throughout.

Turning to `C/C=C/C=C/C(=O)N[C@@H](CC(=O)N[C@H](C(=O)[C@H]1CC(=O)N(C)C1=O)C(C)C)c1ccccc1`, the IC50 with Escherichia coli [1] is above 200 nM; in the test on Staphylococcus aureus [5] it was above 1000 nM. The MIC in the test with Escherichia coli [2], against Escherichia coli [3], in the test with Staphylococcus aureus [4] and with Streptococcus pneumoniae was above 64 µg/mL throughout.

For `CC(C)[C@H](NC(=O)C[C@H](NC(=O)/C=C/C(=O)O)c1ccccc1)C(=O)[C@@H]1C(=O)NC(=O)[C@H]1C`, the IC50 with Escherichia coli [1] was 2 nM; in the test with Staphylococcus aureus [5], 317 nM. Also, the MIC against Escherichia coli [2], in the test with Escherichia coli [3], against Staphylococcus aureus [4] and against Streptococcus pneumoniae was above 64 µg/mL each time.

As for `C/C=C/C=C/C(=O)N[C@@H](CC(=O)N[C@H](C(=O)C1CCC(=O)NC1=O)C(C)C)c1ccccc1` (stereo not given in full), the IC50 was above 300 nM in the test on Escherichia coli [1] and above 1000 nM in the test with Staphylococcus aureus [5]. Also, the minimum inhibitory concentration (MIC) with Escherichia coli [2], against Escherichia coli [3], against Staphylococcus aureus [4] and against Streptococcus pneumoniae was above 64 µg/mL in each case.

As to `C/C=C/C=C/C(=O)N[C@@H](CC(=O)N[C@H](C(=O)[C@@H]1C(=O)NC(=O)C1(C)C)C(C)C)c1ccccc1`, the IC50 was determined as 54 nM in the test on Escherichia coli [1] and 900 nM in the test on Staphylococcus aureus [5]. For the same molecule, the MIC against Escherichia coli [2], against Escherichia coli [3], in the test with Staphylococcus aureus [4] and in the test with Streptococcus pneumoniae was above 64 µg/mL in each case.

Take `C/C=C/C=C/C=C/C(=O)N[C@@H](CC(=O)N[C@H](C(=O)[C@@H]1C(=O)NC(=O)[C@H]1C)C(C)C)c1ccccc1`: the IC50 was 13 nM with Escherichia coli [1] and 305 nM in the test on Staphylococcus aureus [5]. The MIC in the test with Escherichia coli [2] was 32 µg/mL (≈ 66.7 µM); against Escherichia coli [3], above 64 µg/mL; in the test with Staphylococcus aureus [4], 8 µg/mL (≈ 16.7 µM); in the test on Streptococcus pneumoniae, 8 µg/mL (≈ 16.7 µM).
